Experimental data as given in ChEMBL document CHEMBL1141933 (J Med Chem, 2005).

Key:
[1] = system: Plasmodium falciparum; test: Effective dose against chloroquine-resistant, pyrimethamine-resistant, mefloquine-sensitive Plasmodium falciparum K1; format: functional; details: read-out: ED50 (the source's name)
Method in brief: (§1)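 Asynchronous blood-stage culture (0.5% parasitemia, 0.5% hematocrit) in RPMI-1640 with 20% heat-inactivated human A+ plasma, human A+ erythrocytes. Compound added from DMSO, 48 h at 37 C under 5% CO2/5% O2/90% N2. [8-3H]hypoxanthine then added for a further 24 h and uptake counted. Uninfected-RBC background subtracted; DMSO vehicle = 100% growth. ED50 by linear regression, mean of at least two runs.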

[2] = system: Plasmodium falciparum; test: Effective dose against chloroquine-sensitive, pyrimethamine-sensitive, mefloquine-sensitive Plasmodium falciparum 3D7; format: functional; details: read-out: ED50 (the source's name)
Method in brief: (§2)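 Asynchronous culture in human A+ erythrocytes at 0.5% parasitemia and 0.5% hematocrit, in RPMI-1640 with 20% heat-inactivated human A+ plasma. Compound added in DMSO; 48 h at 37 C under 5% CO2/5% O2/90% N2. [8-3H]hypoxanthine added for a further 24 h, then incorporation counted. Uninfected-RBC background subtracted; DMSO = 100% growth. ED50 by linear regression; ≥2 tests, mean.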

[3] = system: Plasmodium falciparum; test: Effective dose against chloroquine-resistant, pyrimethamine-resistant, mefloquine-resistant Plasmodium falciparum Dd2; format: functional; details: read-out: ED50 (the source's name); method in brief: as §1
[4] = system: Plasmodium falciparum; test: Effective dose against chloroquine-sensitive, pyrimethamine-sensitive, mefloquine-sensitive Plasmodium falciparum HB3; format: functional; details: read-out: ED50 (the source's name); method in brief: as §2
[5] = biological target: T1, Protein farnesyltransferase (PFT) (Plasmodium falciparum, UniProt Q5EI73+Q5EI74); test: Inhibition of biotinylated lamin B peptide farnesylation by Plasmodium falciparum farnesyltransferase; format: protein-complex assay
T1 sequence (Q5EI73 whole entry): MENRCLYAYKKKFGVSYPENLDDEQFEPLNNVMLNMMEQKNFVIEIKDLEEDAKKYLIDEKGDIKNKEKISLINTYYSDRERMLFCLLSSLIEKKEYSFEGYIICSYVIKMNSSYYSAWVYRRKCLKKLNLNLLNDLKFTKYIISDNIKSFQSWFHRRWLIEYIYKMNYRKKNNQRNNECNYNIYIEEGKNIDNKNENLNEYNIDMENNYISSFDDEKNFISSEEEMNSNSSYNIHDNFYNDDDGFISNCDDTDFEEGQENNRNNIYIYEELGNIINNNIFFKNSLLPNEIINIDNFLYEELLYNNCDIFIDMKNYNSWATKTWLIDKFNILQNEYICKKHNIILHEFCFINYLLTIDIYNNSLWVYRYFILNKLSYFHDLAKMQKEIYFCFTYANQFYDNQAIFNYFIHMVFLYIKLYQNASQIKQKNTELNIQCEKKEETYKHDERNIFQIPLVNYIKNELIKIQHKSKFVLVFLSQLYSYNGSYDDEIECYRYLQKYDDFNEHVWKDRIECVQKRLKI
T1 sequence (Q5EI74 whole entry): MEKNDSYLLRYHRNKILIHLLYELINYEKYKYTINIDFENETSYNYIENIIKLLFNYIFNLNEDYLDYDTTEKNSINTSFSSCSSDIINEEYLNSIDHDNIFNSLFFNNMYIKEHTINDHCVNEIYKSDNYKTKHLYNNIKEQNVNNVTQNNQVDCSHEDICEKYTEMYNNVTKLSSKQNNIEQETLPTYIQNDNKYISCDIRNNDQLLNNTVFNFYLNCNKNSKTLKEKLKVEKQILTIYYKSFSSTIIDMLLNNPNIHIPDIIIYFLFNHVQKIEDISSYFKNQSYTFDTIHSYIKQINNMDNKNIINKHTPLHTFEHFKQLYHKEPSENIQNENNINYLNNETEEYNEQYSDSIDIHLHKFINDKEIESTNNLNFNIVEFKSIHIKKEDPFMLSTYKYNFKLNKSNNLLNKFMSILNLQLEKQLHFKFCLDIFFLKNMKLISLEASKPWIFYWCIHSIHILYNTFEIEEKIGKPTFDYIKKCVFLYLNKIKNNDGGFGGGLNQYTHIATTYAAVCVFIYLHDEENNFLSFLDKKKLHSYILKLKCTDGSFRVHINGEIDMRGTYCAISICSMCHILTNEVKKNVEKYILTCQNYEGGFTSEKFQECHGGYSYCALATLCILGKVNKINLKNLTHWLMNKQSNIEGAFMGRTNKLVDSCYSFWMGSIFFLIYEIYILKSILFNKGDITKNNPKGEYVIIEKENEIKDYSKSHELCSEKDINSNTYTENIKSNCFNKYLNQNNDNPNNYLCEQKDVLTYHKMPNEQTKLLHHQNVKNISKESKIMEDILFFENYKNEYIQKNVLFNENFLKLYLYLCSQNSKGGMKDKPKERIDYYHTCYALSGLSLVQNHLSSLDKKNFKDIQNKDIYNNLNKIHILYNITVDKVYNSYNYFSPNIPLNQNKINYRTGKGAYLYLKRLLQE

[6] = system: Plasmodium falciparum; test: Effective dose against Plasmodium falciparum; format: functional; details: read-out: ED50 (the source's name)
[7] = biological target: Protein farnesyltransferase (Rattus norvegicus, UniProt Q02293+Q04631); test: Inhibition of biotinylated lamin B peptide farnesylation by rat farnesyltransferase; format: protein-complex assay
[8] = system: Plasmodium falciparum; test: Effective dose against Plasmodium falciparum 3D7; format: functional; details: read-out: ED50 (the source's name); method in brief: as §2
[9] = system: Plasmodium falciparum; test: Effective dose against chloroquine-resistant, pyrimethamine-resistant, mefloquine-sensitive Plasmodium falciparum W2; format: functional; details: read-out: ED50 (the source's name); method in brief: as §1

| SMILES | EC50 [1] [nM] | EC50 [2] [nM] | EC50 [3] [nM] | EC50 [4] [nM] | IC50 [5] [nM] | EC50 [6] [nM] | IC50 [7] [nM] | EC50 [8] [nM] | EC50 [9] [nM] |
| --- | --- | --- | --- | --- | --- | --- | --- | --- | --- |
| CCc1nc(N)nc(N)c1-c1ccc(Cl)cc1 [PYRIMETHAMINE] | 25000 | 39 | 16000 | 2 |  |  |  |  |  |
| CSCC[C@H](NC(=O)c1ccc(CNCc2cnc[nH]2)cc1-c1ccccc1C)C(=O)OCc1ccccc1 |  |  |  |  | 1000 | 150 |  |  |  |
| N#Cc1ccc(Cn2cncc2CN[C@H]2CCN(Cc3cccc(Cl)c3)C2=O)cc1 |  |  |  |  |  | > 5000 |  |  |  |
| Cn1cncc1CN1CC(N(Cc2ccc3ccccc3c2Br)S(=O)(=O)c2ccccn2)Cc2cc(C#N)ccc21 (configuration not stated) |  |  |  |  | 165 |  | 440 | 2750 |  |
| Cn1cnc(S(=O)(=O)N(CC(=O)NC(C)(C)C)C2Cc3cc(C#N)ccc3N(Cc3cncn3C)C2)c1 (configuration not stated) | 7 | 5 | 4 | 7 | 1.2 |  | 1.5 |  | 8 |
| CCN(CC)CCCC(C)Nc1ccnc2cc(Cl)ccc12 (configuration not stated) [CHLOROQUINE] | 200 | 8 | 78 | 5 |  |  |  |  | 125 |
| Cn1cncc1C(O)(CN1CCC(C#N)=C(c2cccc3ccccc23)C1)c1ccc(C#N)cc1 (configuration not stated) |  |  |  |  | 9 | > 5000 |  |  |  |
| Cn1cncc1CN1CC(N(CC(=O)NC(C)(C)C)S(=O)(=O)c2ccncc2)Cc2cc(C#N)ccc21 (configuration not stated) |  |  |  |  | 1000 |  | 160 | > 5000 |  |
| Cn1cncc1CN1CC(N(Cc2ccccn2)S(=O)(=O)c2ccccn2)Cc2cc(C#N)ccc21 (configuration not stated) |  |  |  |  | 2.8 |  | 3.8 | 51 |  |
| NC(=O)N1CCC(CC(=O)N2CCC([C@H]3c4ncc(Br)cc4CCc4cc(Cl)cc(Br)c43)CC2)CC1 [LONAFARNIB] |  |  |  |  | > 250 | 3000 |  |  |  |
| CCSC[C@H](CC1CCCCC1)NCc1ccc(C(=O)N[C@@H](CCSC)C(=O)O)c(-c2ccccc2C)c1 |  |  |  |  | 5 | > 5000 |  |  |  |
| CSCC[C@H](NC(=O)c1ccc(CNCc2c[nH]cn2)cc1-c1ccccc1C)C(=O)O |  |  |  |  | 15 | > 20000 |  |  |  |
| Cn1cnc(S(=O)(=O)N(Cc2ccccc2)C2Cc3cc(C#N)ccc3N(Cc3cncn3C)C2)c1 (configuration not stated) | 9 | 5 | 8 | 10 | 0.6 |  | 1.2 |  | 14 |
| Cc1ccccc1CN(C1Cc2cc(C#N)ccc2N(Cc2cncn2C)C1)S(=O)(=O)c1cn(C)cn1 (configuration not stated) |  |  |  |  | 1.5 |  | 3.4 | 55 |  |
| Cc1onc(-c2ccccc2)c1CN(C1Cc2cc(C#N)ccc2N(Cc2cncn2C)C1)S(=O)(=O)c1ccccn1 (configuration not stated) |  |  |  |  | 0.8 |  | 3 | 113 |  |
| Cn1cncc1CN1CC(N(Cc2cc3nsnc3cc2Cl)S(=O)(=O)c2ccccn2)Cc2cc(C#N)ccc21 (configuration not stated) |  |  |  |  | 55 |  | 10 | 3000 |  |
| Cn1cncc1CN1CC(N(CC(=O)NC(C)(C)C)S(=O)(=O)Cc2ccc(F)cc2)Cc2cc(C#N)ccc21 (configuration not stated) |  |  |  |  | 42 |  | 7.6 | > 5000 |  |
| C=C(Br)CN(C1Cc2cc(C#N)ccc2N(Cc2cncn2C)C1)S(=O)(=O)c1cn(C)cn1 (configuration not stated) | 10 | 6 | 10 | 10 | 0.4 |  | 0.8 |  | 14 |
| Cn1cnc(S(=O)(=O)N(CC(=O)OC(C)(C)C)C2Cc3cc(C#N)ccc3N(Cc3cncn3C)C2)c1 (configuration not stated) | 20 | 5 | 6 | 7 | 0.9 |  | 1.2 |  |  |
| Cn1cnc(S(=O)(=O)N(CC2CCN(C(=O)OC(C)(C)C)CC2)C2Cc3cc(C#N)ccc3N(Cc3cncn3C)C2)c1 (configuration not stated) |  |  |  |  | 1.1 |  | 3.2 | 100 |  |
| Cn1cncc1CN1CC(N(CC(=O)NC(C)(C)C)S(=O)(=O)c2ccccn2)Cc2cc(C#N)ccc21 (configuration not stated) |  |  |  |  | 1.4 |  | 1.8 | 85 |  |
| Cn1cnc(S(=O)(=O)N(Cc2ccc3ccccc3c2Br)C2Cc3cc(C#N)ccc3N(Cc3cncn3C)C2)c1 (configuration not stated) |  |  |  |  | 28 |  | 1000 | 3000 |  |
| Cn1cncc1[C@@](N)(c1ccc(Cl)cc1)c1ccc2c(c1)c(-c1cccc(Cl)c1)cc(=O)n2C [TIPIFARNIB] |  |  |  |  | 7 | 3000 |  |  |  |
| Cn1cncc1CN1CC(N(CC(=O)NC(C)(C)C)S(=O)(=O)c2cccnc2)Cc2cc(C#N)ccc21 (configuration not stated) |  |  |  |  | 25 |  | 6 | 2700 |  |
| Cn1cncc1CN1CC(N(CC(=O)NC(C)(C)C)S(=O)(=O)c2nccn2C)Cc2cc(C#N)ccc21 (configuration not stated) |  |  |  |  | 8 |  | 5 | > 5000 |  |
| C=C(C)CN(C1Cc2cc(C#N)ccc2N(Cc2cncn2C)C1)S(=O)(=O)c1cn(C)cn1 (configuration not stated) | 15 | 7 | 10 | 12 | 0.6 |  | 0.7 |  | 21 |
| O[C@H](c1cc(C(F)(F)F)nc2c(C(F)(F)F)cccc12)[C@@H]1CCCCN1 [MEFLOQUINE] | 10 | 24 | 100 | 29 |  |  |  |  | 9 |
